Here are results for 16 molecules from PubChem BioAssay.

A number with no mark means an inactive call.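 The calls were made as follows: active = growth inhibition above 25% in both replicates, a cutoff set 3 SD above the mean; inconclusive = above 25% in only one replicate; inactive = the rest.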

The assay in a line: S. cerevisiae growth inhibition in permissive medium (OD615), pilot counter-assay for S. cerevisiae lifespan shortening project, permissive growth control (AID 705). The note with it: OD615, 24 h, at 10 µM, stronger effect = higher value. The gist of the method: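 Test system: Saccharomyces cerevisiae strain carrying genetically modified DeaD replicative-lifespan system; buffer or medium: SC raffinose/galactose permissive medium; dosing: one dose 10 µM, DMSO 0.25% final; times: 24 h exposure, 30 °C; measured by: OD at 615 nm; read-out basis: growth inhibition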
On to `Cc1ccc(CNC(=O)C2CCCN(S(=O)(=O)c3cnc[nH]3)C2)cc1` (stereo unspecified), for which the growth inhibition was 0.76%. As for `COc1cc2c(cc1OC)C(c1ccc(C)o1)CC(=O)N2` (stereo unspecified), the growth inhibition was -3.98%. As for `COc1ccc(S(=O)(=O)Nc2ccc(F)c(Cl)c2)cc1OC`, the growth inhibition is -15.3%.

Turning to `O=C(OCCN(CCOC(=O)c1ccncc1)S(=O)(=O)c1cccs1)c1ccncc1`, the growth inhibition was 4.38%. As for `N#CCCN(Cc1cccnc1)C(=O)Nc1ccc(Cl)c(Cl)c1`, the growth inhibition was -13.1%. Consider `NC(=O)CN1C(=O)C(O)(CC(=O)c2ccccc2O)c2ccccc21` (stereo unspecified), for which the growth inhibition is 1.61%. The figure for `CCCOc1ccc(C2C(C(=O)OC)=CN(CCOC)C=C2C(=O)OC)cc1` is -11.5%; for `C(=N\c1c(-c2ccccc2)nc2n1CCS2)/c1ccccc1` it is 1.59%; for `COC(=O)c1cn(NC(=O)C2CCCO2)c(=O)c2ccccc12` (stereo unspecified) it is -21.3%.

For `CCN1CCN(C(=O)C2CC(c3ccc(F)cc3)=NO2)CC1` (stereo unspecified), the growth inhibition was -3.54%.

In the case of `CCOC(=O)C1CCN(Cc2ccc(OC)c(C)c2OC)CC1`, the growth inhibition was -2.98%.

For the molecule `Cn1c(NC(=O)c2ccccc2NC(=O)C(C)(C)C)nc2ccccc21`, the growth inhibition is 3.42%. Under `Cc1cccc(CN2CCC(CNC(=O)C3CCCN(S(=O)(=O)c4cnc[nH]4)C3)CC2)c1` (stereo unspecified) stands -0.3%. Under `CC1CC(NC(=O)c2cnc3n(c2=O)CCS3)CC(C)(C)C1` (stereo unspecified) stands -8.98%; under `CC1CCCN(S(=O)(=O)c2coc(C(N)=O)c2)C1` (stereo unspecified), -19.2%.

On to `O=C(NCc1ccc2c(c1)OCO2)C1CCCN(S(=O)(=O)c2cccc3cccnc23)C1` (stereo unspecified), for which the growth inhibition is -10.4%.
